Laboratory results published in ChEMBL document CHEMBL1146679, “Synthesis and biological evaluation of pyrrolo[2,1-c][1,4]benzodiazepine (PBD) C8 cyclic amine conjugates” (2004).

Experiments:
[1] = tested on: CH1; assay: Concentration required to inhibit CH1 tumor cell growth when compared with control after incubation for 96 hr at 37 C; type: functional, cell-based; settings: Homo sapiens
How it was run: (§1)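 Human ovarian tumour lines (SKOV-3, A2780, A2780cisR, CH1, CH1cisR) exposed to agent for 96 h at 37 °C; growth compared with PBD-free controls; IC50 taken as concentration giving 50% growth inhibition.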

[2] = tested on: Nucleic Acid; assay: In vitro induced thermal stabilization of duplex DNA melting after incubation with the compound (20 uM) at 37 C for 4 h; type: functional; settings: Bos taurus
How it was run: (§2)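 Duplex calf thymus DNA (100 µM in DNAp) mixed with ligand (20 µM), 5:1 molar ratio, in 10 mM NaH2PO4/Na2HPO4 + 1 mM Na2EDTA, pH 7.00 ± 0.01; held at 37 °C for 0, 4 or 18 h before thermal melting; ΔTm relative to DNA alone, ±0.1 °C, at least 3 determinations.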

[3] = tested on: CH1; assay: Resistance factor was determined as IC50 cisplatin-resistant/parent for human CH1cisR tumor ovarian cell line; type: functional
How it was run: (§3)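 Resistance factor computed as IC50 in cisplatin-resistant line divided by IC50 in parent line, for the A2780/A2780cisR and CH1/CH1cisR pairs, from 96 h, 37 °C growth-inhibition assays against PBD-free controls.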

[4] = tested on: CH1; assay: Concentration required to inhibit CH1cisR tumor cell growth when compared with control after incubation for 96 hr at 37 C; type: functional, cell-based; settings: Homo sapiens; how it was run: as §1
[5] = tested on: Nucleic Acid; assay: In vitro induced thermal stabilization of duplex DNA melting after incubation with the compound (20 uM) at 37 C for 18 h; type: functional; settings: Bos taurus; how it was run: as §2
[6] = tested on: A2780; assay: Concentration required to inhibit A2780 cell growth when compared with control after incubation for 96 hr at 37 C; type: functional, cell-based; settings: Homo sapiens; how it was run: as §1
[7] = tested on: A2780; assay: Resistance factor was determined as IC50 cisplatin-resistant/parent for human A2780 ovarian cell line; type: functional; how it was run: as §3
[8] = tested on: SK-OV-3; assay: Concentration required to inhibit SKOV-3 cell growth when compared with control after incubation for 96 hr at 37 C; type: functional, cell-based; settings: Homo sapiens; how it was run: as §1
[9] = tested on: Nucleic Acid; assay: gIn vitro induced thermal stabilization of duplex DNA melting after incubation with the compound (20 uM) at 37 C for 0 h; type: functional; settings: Bos taurus; how it was run: as §2
[10] = tested on: A2780; assay: Concentration required to inhibit A2780cisR cell growth when compared with control after incubation for 96 h at 37 C; type: functional, cell-based; settings: Homo sapiens; how it was run: as §1
[11] = tested on: Nucleic Acid; assay: In vitro induced thermal stabilization of duplex DNA melting after incubation with the compound (20 uM) at 37 C for 0 h; type: functional; settings: Bos taurus; how it was run: as §2
[12] = Activity in NCI standard hollow fibre assay after intraperitoneal administration; type: functional
[13] = Activity in NCI standard hollow fibre assay after subcutaneous administration; type: functional
[14] = Total activity in NCI standard hollow fibre assay; type: functional

SMILES | Concentration [1] | ΔTm [2] | RF [3] | Concentration [4] | ΔTm [5] | Concentration [6] | RF [7] | Concentration [8] | ΔTm [9] | Concentration [10] | ΔTm [11] | Score [12] | Score [13] | Score [14]
COc1cc2c(cc1OCCC(=O)N1CCCC1)N=C[C@@H]1CCCN1C2=O | 1.4 µM | 0.9 °C | 1.3 | 1.85 µM | 1.2 °C | 1.5 µM | 2.9 | 5.4 µM | 0.5 °C | 4.3 µM |  |  |  | 
COc1cc2c(cc1OCCC(=O)N1Cc3ccccc3C1)N=C[C@@H]1CCCN1C2=O | 0.24 µM | 1.1 °C | 2 | 0.42 µM | 1.3 °C | 0.23 µM | 4 | 1.45 µM |  | 0.94 µM | 1 °C | 40 | 2 | 40
COc1cc2c(cc1OCCC(=O)N1CCc3ccccc31)N=C[C@@H]1CCCN1C2=O | 1.5 µM | 1 °C | 2 | 3 µM | 1.2 °C | 1.55 µM | 3.2 | 5.8 µM |  | 4.9 µM | 0.7 °C |  |  | 
COc1cc2c(cc1OCc1ccccc1)N=C[C@@H]1CCCN1C2=O | 0.145 µM | 0.4 °C | 1 | 0.145 µM | 0.4 °C | 0.17 µM | 2.8 | 0.46 µM |  | 0.48 µM | 0.2 °C |  |  | 
COc1cc2c(cc1OCCC(=O)N1CCCCC1)N=C[C@@H]1CCCN1C2=O | 4.9 µM | 0.9 °C | 1.6 | 7.9 µM | 1.2 °C | 3.2 µM | 4.5 | 23.5 µM |  | 14.5 µM | 0.8 °C |  |  | 
COc1cc2c(cc1OC)C(=O)N1CCC[C@H]1C=N2 | 0.082 µM | 0.4 °C | 1.3 | 0.11 µM | 0.6 °C | 0.064 µM | 2.4 | 1.7 µM |  | 0.155 µM | 0.2 °C |  |  | 
